Only some compounds are listed: those with a hit (about 1.2% of all), similar ones and a draw of the others.
MLL AF4-AF9 inh = MLL-AF4/AF9 protein interaction inhibition | AlphaScreen, biotin-AF4 peptide binding to FLAG-AF9 | inhibition, % at 10 µM | hit rate 0.47% among 350,000 | AID 651704;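 active = every replicate reaching a set inhibition limit, whatever the replicate mean, cut at about 25% in these data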
FN deposit inh = fibronectin deposition inhibition; AH1F fibroblasts, Alexa488-fibronectin deposition fluorescence, overnight; hit rate 0.086% among 350,000; inhibition, % at 12.6 µM;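 active = mean inhibition across replicates of 30% or more, regardless of how many single replicates reach that level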
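Material: AH1F fibroblast monolayer depositing Alexa488-labelled fibronectin into matrix / Amount: 10000 AH1F cells per well / Signal: fluorescence 485/525 nm / Medium: DMEM, 2% serum / Compound: single dose, pinned / Incubation: 1 h cell adhesion before compound, then overnight fibronectin incubation / Reagent: Alexa488-FN, 24 nM final / Read-out: inhibition of fibronectin deposition signal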
Glyco luc inh = blocks N-linked glycosylation in D54 reporter cells; D54 ERlucT glycosylation luciferase reporter, 24 h; percent of 100 nM tunicamycin response; AID 588692; hit rate 0.23% among 360,000; reporter increase, % at 12.5 µM;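 active = mean luciferase reporter signal, scaled so untreated is 0 and the glycosylation-blocking control 100, at or above a set limit in every replicate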;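 note: luciferase carries N-glycosylation sites so blocking glycosylation raises the light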
RAD54 branch = blocks human RAD54 Holliday junction branch migration; hit rate 0.14% among 360,000; AID 602329; FAM/BHQ fluorescence; Q92698; inhibition, % at 10.4 µM;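 active = mean normalized replicate activity at least 40 and at least half of replicates scoring 40 or more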;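 note: inhibitors cause a drop in the FAM fluorescence signal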
Target sequence (Q92698 whole entry, looked up): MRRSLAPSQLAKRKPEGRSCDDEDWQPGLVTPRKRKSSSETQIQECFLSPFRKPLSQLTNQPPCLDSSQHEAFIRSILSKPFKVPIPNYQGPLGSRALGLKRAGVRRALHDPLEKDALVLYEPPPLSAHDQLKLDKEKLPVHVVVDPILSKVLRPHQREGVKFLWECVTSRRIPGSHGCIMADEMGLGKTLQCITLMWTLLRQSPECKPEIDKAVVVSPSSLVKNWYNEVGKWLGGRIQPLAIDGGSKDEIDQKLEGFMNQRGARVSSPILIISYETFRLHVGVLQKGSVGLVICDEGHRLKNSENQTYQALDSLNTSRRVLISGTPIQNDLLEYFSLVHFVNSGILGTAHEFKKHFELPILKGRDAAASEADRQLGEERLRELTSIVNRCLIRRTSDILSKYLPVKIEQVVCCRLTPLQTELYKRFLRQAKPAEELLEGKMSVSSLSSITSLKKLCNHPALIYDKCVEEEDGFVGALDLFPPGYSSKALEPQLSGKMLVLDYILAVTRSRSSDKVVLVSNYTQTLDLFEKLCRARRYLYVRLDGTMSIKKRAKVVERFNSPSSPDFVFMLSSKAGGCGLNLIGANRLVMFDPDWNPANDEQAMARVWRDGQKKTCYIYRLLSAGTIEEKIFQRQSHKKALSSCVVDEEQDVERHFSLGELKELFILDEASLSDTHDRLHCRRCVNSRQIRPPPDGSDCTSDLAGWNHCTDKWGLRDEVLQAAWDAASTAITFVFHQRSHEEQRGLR
NSD2 inh = inhibitors of human histone methyltransferase NSD2. NSD2 peptide methylation, AlphaScreen, 120 min. inhibition, % at 12.5 µM. hit rate 0.54% among 310,000. AID 743445; in the data active = inhibition above about 50%
RAD52 anneal inh = inhibitors of human RAD52 DNA annealing | inhibition, % at 18.7 µM | hit rate 0.46% among 360,000 | recombinant RAD52 DNA annealing, FRET fluorescence | P43351;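 active = every replicate showing at least 50% inhibition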
Alpha artifact = interferes with AlphaScreen signal, flagging NSD2 false positives. shares compounds with NSD2 inh. AlphaScreen artifact counterscreen, preloaded methylated H4 peptide. AC35, µM (highest dose often 10 µM). hit rate 9.4% among 1,500; call rule not given here
Of the large screens only hits and unclear results are named; the others gave an inactive call (follow-up assays come after a bar, where shown).

CSc1nnc2c(n1)OC=Nc1ccccc1-2	NSD2 inh 67 (no result: MLL AF4-AF9 inh, FN deposit inh, RAD52 anneal inh) | Alpha artifact inactive
Nn1cnnc1N/N=C\c1ccc(-c2ccccc2[N+](=O)[O-])o1	NSD2 inh 97.5 | Alpha artifact inactive
Cc1cc(C(=O)Nc2cccc3c2O[C@@H](CN(C)S(=O)(=O)c2ccc(F)cc2)[C@H](C)CN([C@@H](C)CO)C3=O)n(C)n1	none (no result: FN deposit inh, Glyco luc inh, NSD2 inh)
Cc1cc(=O)n(Cc2ccccc2)c2ccccc12	none
COC1=C(C)C(=O)C2=C(C1=O)C1C3CC4=C(C(=O)C(OC)=C(C)C4=O)C(CNC(=O)C(C)=O)N3C(C#N)C(C2)N1C (centres undefined)	NSD2 inh 75 (no result: RAD54 branch) | Alpha artifact inactive
NC1=NC(=Nc2ccc(Br)cc2)c2ccccc21	NSD2 inh 52.9 | Alpha artifact inactive
O=C(OCc1ccc(Cl)c(Cl)c1)c1cccnc1Cl	NSD2 inh 107 | Alpha artifact inactive
Cc1cc(C(=O)COC(=O)c2ccc([N+](=O)[O-])o2)c(C)n1CC1CCCO1 (centres undefined)	NSD2 inh 54 | Alpha artifact inactive
O=C(NCc1ccc(F)cc1)C1CCCN1S(=O)(=O)c1ccccc1C(F)(F)F (centres undefined)	NSD2 inh 137 | Alpha artifact inactive
NC(=O)C1CCN(C2=C(NS(=O)(=O)c3ccc(Cl)cc3)C(=O)c3ccccc3C2=O)CC1	NSD2 inh 77 (no result: RAD54 branch) | Alpha artifact inactive
O=C(NCCCN1CCOCC1)/C(=C/c1ccc(-c2cccc([N+](=O)[O-])c2)o1)NC(=O)c1ccccc1	none
C[C@H](CO)N1C[C@H](C)[C@@H](CN(C)Cc2ccncc2)Oc2cc(C#CC3CC3)ccc2S1(=O)=O	none (no result: Glyco luc inh, NSD2 inh)
COc1ccc(S(=O)(=O)N(C)CC(=O)NCCN2CCOCC2)cc1Cl	NSD2 inh 87 | Alpha artifact inactive
C[C@H]1CN([C@@H](C)CO)C(=O)c2cc(NC(=O)Nc3cccc4ccccc34)ccc2O[C@@H]1CN(C)S(=O)(=O)c1cn(C)cn1	none (no result: FN deposit inh, Glyco luc inh, NSD2 inh)
Cc1ccc(N2C(=O)N(CC(=O)Nc3ccc(C)cc3[N+](=O)[O-])C(=O)C2C)cc1 (centres undefined)	none
COc1ccc(S(=O)(=O)Nc2cccc3c2O[C@H](CN(C)Cc2ccc(C(=O)Nc4ccccc4N)cc2)[C@H](C)CN([C@H](C)CO)C3=O)cc1	none (no result: FN deposit inh, Glyco luc inh, NSD2 inh)
CCc1sc(C(=O)Nc2nc(C)cs2)cc1C	NSD2 inh 51 | Alpha artifact inactive
O=S(=O)(c1ccc2ccccc2c1)N1CCN(Cc2cccc(OCCO)c2)CC1	none (no result: FN deposit inh, Glyco luc inh, NSD2 inh)
O=C(NC[C@@H]1CC[C@@H]2[C@@H](CN2Cc2ccccc2F)O1)C1CC1	none (no result: FN deposit inh, Glyco luc inh, RAD54 branch, NSD2 inh)
COc1ccc([C@@H]2C/C=C\C[C@@H](c3ccccc3)NC(=O)CCC(=O)N2)c(OC)c1	none (no result: MLL AF4-AF9 inh, Glyco luc inh, RAD54 branch, NSD2 inh, RAD52 anneal inh)
CCOC(=O)C1=C(COC(=O)c2ccc([N+](=O)[O-])s2)NC(=O)NC1C (centres undefined)	NSD2 inh 104 | Alpha artifact inactive
CCn1c(SCC(=O)c2ccc(O)c(O)c2)nnc1-c1ccccc1OC	NSD2 inh 88 (no result: MLL AF4-AF9 inh, FN deposit inh, RAD52 anneal inh) | Alpha artifact inactive
CCCc1cc(Nc2ccccc2C)n2ncnc2n1	NSD2 inh 57 | Alpha artifact inactive
O=C(Nc1ccc(F)cc1)Nc1ccc2c(c1)[C@H]1C[C@@H](CC(=O)N3CCCCC3)O[C@@H](CO)[C@H]1O2	none (no result: MLL AF4-AF9 inh, Glyco luc inh, NSD2 inh, RAD52 anneal inh)
CSc1nnc2c(n1)OC=Nc1ccc(Br)cc1-2	none
COC1=C(Nc2ccc(OC)cc2)C(=O)c2ccccc2C1=O	NSD2 inh 65.6 (no result: MLL AF4-AF9 inh, RAD54 branch, RAD52 anneal inh) | Alpha artifact 5.5µM
COc1ccc(C)cc1S(=O)(=O)N1CCCC(N2CCOCC2)C1 (centres undefined)	none
CCN(CC)CCCNc1cc(C)nc2cc(-c3cccs3)nn12	NSD2 inh 62 (no result: RAD54 branch) | Alpha artifact inactive
CC(NC(=O)COC(=O)c1ccc([N+](=O)[O-])s1)c1ccccc1 (centres undefined)	NSD2 inh 66 (no result: MLL AF4-AF9 inh, RAD52 anneal inh) | Alpha artifact inactive
O=C(C[C@@H]1CC[C@@H]2[C@H](COC[C@H](O)CN2C(=O)Nc2ccc(F)cc2)O1)NCCCN1CCOCC1	none (no result: Glyco luc inh, NSD2 inh)
CN1CCN(C(=O)C[C@@H]2CC[C@@H]3[C@H](COC[C@H](O)CN3C(=O)C3CC3)O2)CC1	none (no result: Glyco luc inh, NSD2 inh)
Nc1nonc1-c1nc2ccccc2n1CC(=O)N/N=C/c1ccc(-c2ccccc2C(=O)O)o1	NSD2 inh 63 (no result: RAD54 branch) | Alpha artifact inactive
CN1c2ccccc2N(C)C1(C)c1ccccc1	MLL AF4-AF9 inh 49, NSD2 inh 54 (no result: RAD54 branch) | Alpha artifact inactive
COc1ccc2c3c([nH]c2c1)[C@@H](CO)N(C(=O)c1cccnc1)CC31CCN(C(=O)Nc2cccc(F)c2)CC1	none (no result: FN deposit inh, Glyco luc inh, RAD54 branch, NSD2 inh)
CCOc1ccccc1CNCc1ccc(C(=O)O)cc1	none (no result: RAD54 branch)
CC(=O)C(C(C)=O)C1(O)C(=O)c2ccccc2C1=O	NSD2 inh 104 | Alpha artifact inactive
C/C(C=Nn1c(-c2ccc(F)cc2)n[nH]c1=S)=C/c1ccco1	NSD2 inh 61 (no result: MLL AF4-AF9 inh, FN deposit inh, Glyco luc inh, RAD54 branch, RAD52 anneal inh) | Alpha artifact inactive
Cc1ccc(S(=O)(=O)c2ccc(Cl)cc2)cc1S(=O)(=O)N1CCOCC1	NSD2 inh 116.3 (no result: MLL AF4-AF9 inh, RAD52 anneal inh) | Alpha artifact inactive
C[C@H](CO)N1C[C@H](C)[C@H](CN(C)Cc2ccc3c(c2)OCO3)Oc2c(NC(=O)C3CCOCC3)cccc2C1=O	none (no result: Glyco luc inh, NSD2 inh)
CC(=O)N(C1=C(N2CCOCC2)C(=O)c2ccccc2C1=O)c1ccc(C(=O)O)cc1	none (no result: RAD54 branch)
COc1ccccc1N(CC(=O)NCC1CCCO1)C(=O)CNS(=O)(=O)c1ccc(C)cc1 (centres undefined)	NSD2 inh 68.6 (no result: MLL AF4-AF9 inh, RAD52 anneal inh) | Alpha artifact inactive
C[C@H]1CN([C@@H](C)CO)C(=O)c2cc(C#Cc3ccncc3)cnc2O[C@H]1CN(C)C(=O)c1ccccc1F	none (no result: Glyco luc inh, NSD2 inh)
Cc1ccc(S(=O)(=O)N2CCCC(N3CCOCC3)C2)cc1Cl (centres undefined)	NSD2 inh 53.0 | Alpha artifact inactive
NNC(=O)c1cc(O)c(O)c(O)c1	NSD2 inh active | Alpha artifact inactive
Cc1noc(C)c1S(=O)(=O)Nc1ccc2c(c1)C(=O)N([C@H](C)CO)C[C@@H](C)[C@H](CN(C)Cc1ccc(Cl)c(Cl)c1)OCCCC[C@@H](C)O2	none (no result: FN deposit inh, Glyco luc inh, NSD2 inh)
CCN(CC)CCCNc1ncnc2scc(-c3ccc(F)cc3)c12	NSD2 inh 63 | Alpha artifact inactive
O=C1C=C(c2c(O)ccc3ccccc23)c2ccccc2C1=O	NSD2 inh 112 (no result: RAD54 branch) | Alpha artifact inactive
CO[C@@H]1CN(C)C(=O)c2ccc(NC(C)=O)cc2OC[C@@H](C)N(C(=O)c2ccccc2F)C[C@@H]1C	none (no result: MLL AF4-AF9 inh, Glyco luc inh, NSD2 inh, RAD52 anneal inh)
CCN(C(=O)COC(=O)c1ccc([N+](=O)[O-])o1)C1CCCCC1	NSD2 inh 69 | Alpha artifact inactive
O=C(C[C@H]1C=C[C@H](NC(=O)C2CC2)[C@@H](CO)O1)NCCCN1CCOCC1	none (no result: FN deposit inh, Glyco luc inh, NSD2 inh)
C[C@H](CO)N1C[C@H](C)[C@H](CN(C)S(=O)(=O)c2ccc(F)cc2)OCCCC[C@H](C)Oc2ccc(NS(C)(=O)=O)cc2C1=O	none (no result: FN deposit inh, Glyco luc inh, NSD2 inh)
CCC(=O)Nc1ccc2c(c1)C(=O)N(C)[C@@H]1CC[C@H](CC(=O)NCCc3ccccc3)O[C@@H]1CO2	none (no result: Glyco luc inh, NSD2 inh)
CCNC(=O)Nc1ccc2c(c1)c(=O)n(C)n2CC=C(C)C	none

Screening data as filed in PubChem.
